# Measurements: ChEMBL document CHEMBL3745677, “Discovery of 6-(4-{[5-Cyclopropyl-3-(2,6-dichlorophenyl)isoxazol-4-yl]methoxy}piperidin-1-yl)-1-methyl-1H-indole-3-carboxylic Acid: A Novel FXR Agonist for the Treatment of Dyslipidemia” (J Med Chem, 2015)
# Experiments:
# [1] = test system: Mus musculus; test: Antidyslipidemic activity in western-diet fed mouse expressing LDL-receptor (-/-) assessed as decrease in very-low density lipoprotein level at 1 mg/kg qd for a week administered via gavage by FPLC analysis; type: functional; conditions: po
# How it was run: (§1)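 LDLR null male mice, six per group, were dosed by gavage once daily for one week (vehicle 5% Solutol, 5% EtOH, 1% wt/v CMC; 5 mL/kg). Serum was collected by cardiac puncture on day 7 under CO2 anaesthesia. Pooled serum from each treatment group was fractionated by FPLC to quantify VLDL and LDL.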
# [2] = Fraction unbound in rat plasma; type: ADME, cell-free
# [3] = Volume of distribution at steady state in beagle dog at 1 mg/kg, iv by LC-MS/MS analysis; type: ADME, organism-based, Canis lupus familiaris; conditions: in vivo, read-out: Vdss
# How it was run: (§2)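 Intravenous dose given in 5% Solutol / 5% EtOH in saline (1 mg/kg rat and dog, 0.91 mpk monkey). Plasma samples collected and analyzed by LC-MS/MS; parameters reported as mean ± SD, N=2-3.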
# [4] = test system: Mus musculus; test: Antidyslipidemic activity in western-diet fed mouse expressing LDL-receptor (-/-) assessed as decrease in triglyceride level at 30 mg/kg qd for a week administered via gavage […]; type: functional; conditions: po
# How it was run: (§3)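 Male LDLR null mice, six per group, were gavaged once daily for one week with compound (in situ sodium salt) or vehicle (5% Solutol, 5% EtOH, 1% wt/v CMC) at 5 mL/kg. On day 7 they were bled by cardiac puncture under CO2 anaesthesia. Serum cholesterol and triglycerides were measured enzymatically on a clinical chemistry analyser (mean ± SD, n=6). ED50 was obtained by nonlinear regression.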
# [5] = test system: Mus musculus; test: Antidyslipidemic activity in western-diet fed mouse expressing LDL-receptor (-/-) assessed as decrease in very-low density lipoprotein level at 10 mg/kg qd for a week administered via gavage by FPLC analysis; type: functional; conditions: po; how it was run: as §1
# [6] = test system: Mus musculus; test: Antidyslipidemic activity in western-diet fed mouse expressing LDL-receptor (-/-) assessed as decrease in low density lipoprotein level at 1 mg/kg qd for a week administered via gavage by FPLC analysis; type: functional; conditions: po; how it was run: as §1
# [7] = test system: Rattus norvegicus; test: Antidyslipidemic activity in ZDF rat assessed as VLDL level at 3 mg/kg for 9 days by FPLC analysis (reference value: 35 mg/dL); type: functional, Zucker
# [8] = Volume of distribution at steady state in cynomolgus monkey at 0.91 mg/kg, iv by LC-MS/MS analysis; type: ADME, organism-based, Macaca fascicularis; conditions: in vivo, read-out: Vdss; how it was run: as §2
# [9] = target: T1, Mineralocorticoid receptor (Homo sapiens, UniProt P08235); test: Agonist activity at mineralocorticoid receptor (unknown origin) expressed in HEK293 cells assessed as transcriptional activation; type: cell-based
# T1 sequence (P08235 whole entry): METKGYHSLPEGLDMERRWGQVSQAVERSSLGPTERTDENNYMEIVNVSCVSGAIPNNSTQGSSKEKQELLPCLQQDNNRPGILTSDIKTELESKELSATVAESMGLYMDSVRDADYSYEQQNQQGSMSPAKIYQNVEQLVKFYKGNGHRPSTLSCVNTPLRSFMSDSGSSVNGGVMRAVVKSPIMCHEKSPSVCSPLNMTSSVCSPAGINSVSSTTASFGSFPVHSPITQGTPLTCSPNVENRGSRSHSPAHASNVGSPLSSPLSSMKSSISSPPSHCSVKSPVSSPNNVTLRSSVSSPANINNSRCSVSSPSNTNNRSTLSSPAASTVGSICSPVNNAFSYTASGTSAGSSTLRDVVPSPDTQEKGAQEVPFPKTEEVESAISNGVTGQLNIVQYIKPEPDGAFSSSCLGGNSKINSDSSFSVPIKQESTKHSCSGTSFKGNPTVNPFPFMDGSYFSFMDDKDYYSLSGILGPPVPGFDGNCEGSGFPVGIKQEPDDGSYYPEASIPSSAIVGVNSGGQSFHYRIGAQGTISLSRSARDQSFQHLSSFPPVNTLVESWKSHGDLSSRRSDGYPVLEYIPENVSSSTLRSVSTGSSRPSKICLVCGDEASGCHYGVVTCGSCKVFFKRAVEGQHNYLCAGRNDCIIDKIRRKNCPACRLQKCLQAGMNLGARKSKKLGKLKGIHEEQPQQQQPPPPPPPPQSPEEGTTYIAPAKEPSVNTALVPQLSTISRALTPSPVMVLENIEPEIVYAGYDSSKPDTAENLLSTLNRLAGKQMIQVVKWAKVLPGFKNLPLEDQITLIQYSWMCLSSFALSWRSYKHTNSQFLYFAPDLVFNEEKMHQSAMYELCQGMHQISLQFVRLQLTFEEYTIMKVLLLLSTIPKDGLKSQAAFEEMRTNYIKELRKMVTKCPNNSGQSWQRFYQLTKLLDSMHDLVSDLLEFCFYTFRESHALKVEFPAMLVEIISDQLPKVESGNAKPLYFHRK
# [10] = Oral bioavailability in cynomolgus monkey at 3 mg/kg by LC-MS/MS analysis; type: ADME, organism-based, Macaca fascicularis; conditions: in vivo
# How it was run: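 Bioavailability calculated from a 3 mpk oral/nasogastric dose (1.0% CMC/0.25% PS80/0.05% antifoam in water) against a 0.91 mpk IV dose (5% Solutol/5% EtOH in saline). Plasma analyzed by LC-MS/MS; mean ± SD, N=2-3.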
# [11] = test system: Mus musculus; test: Antidyslipidemic activity in western-diet fed mouse expressing LDL-receptor (-/-) assessed as decrease in triglyceride level at 3 mg/kg qd for a week administered via gavage […]; type: functional; conditions: po; how it was run: as §3
compound,measurement,setting,value
Cn1cc(C(=O)O)c2ccc(N3CCC(OCc4c(-c5c(Cl)cccc5Cl)noc4C4CC4)CC3)cc21 [TERN-101],inhibition in vivo at 1 mg/kg,[1],59%
same,fraction unbound,[2],0.02
same,Vd,[3],2.48 L/kg
same,inhibition in vivo at 30 mg/kg,[4],83%
same,inhibition in vivo at 10 mg/kg,[5],96%
same,inhibition in vivo at 1 mg/kg,[6],1%
same,Activity,[7],21.9 mg/dL
same,Vd,[8],0.597 L/kg
same,EC50,[9],> 10 µM
same,bioavailability,[10],24%
same,inhibition in vivo at 3 mg/kg,[11],46%
